Reference: ChEMBL document CHEMBL4325910, “Design and synthesis of rosiglitazone-ferulic acid-nitric oxide donor trihybrids for improving glucose tolerance” (Eur J Med Chem, 2019)
Activity calls are given as the source filed them. No cut-off for these calls is given here.

Assays:
[1] = tested on: 3T3-L1; assay: Induction of insulin-stimulated 2-NBDG uptake in TNF-alpha-induced insulin resistant mouse 3T3L1 cells at 10 uM preincubated for 48 hrs followed by 2-NBDG addition measured after 30 mins in presence of insulin by fluorescence assay; format: functional, cell-based
Method in brief: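 Day-8 differentiated 3T3-L1 adipocytes received TNF-α (4 ng/mL) daily for 4 days. They were pretreated in triplicate for 48 h (C-PTIO 20 μM where indicated), then given 100 μM 2-NBDG at 37 °C for 30 min in the dark, with or without insulin. After KRP washes, fluorescence was read at Ex/Em 485/515 nm. Three experiments, mean ± SD.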

[2] = tested on: L02; assay: Inhibition of cellular glucose output in dexamethasone-induced insulin resistant human L02 cells assessed as insulin-stimulated glucose uptake at 10 uM preincubated for 24 hrs followed by insulin stimulation measured after 24 hrs by glucose oxidase method (reference value: 4.5 +/- 0.7%); format: functional; set-up: scale not given: the % may be the effect or the level left
[3] = molecular target: T1, Aquaporin-2 (Homo sapiens, UniProt P41181); assay: Induction of membrane translocation of biotinylated human AQP2 expressed in rat IMCD cells at 100 uM after 30 mins by Western blot analysis; format: cell-based; conditions: 0.5 h
T1 sequence (P41181 whole entry): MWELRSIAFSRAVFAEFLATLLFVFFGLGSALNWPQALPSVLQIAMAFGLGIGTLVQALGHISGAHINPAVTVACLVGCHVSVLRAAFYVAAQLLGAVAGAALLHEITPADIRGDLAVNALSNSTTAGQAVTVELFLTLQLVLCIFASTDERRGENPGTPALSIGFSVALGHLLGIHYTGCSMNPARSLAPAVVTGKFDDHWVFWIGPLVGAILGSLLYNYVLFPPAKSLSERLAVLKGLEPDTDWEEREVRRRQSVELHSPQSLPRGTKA
Method in brief: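 Human AQP2-transfected primary rat IMCD cells were treated for 30 min. Surface proteins were biotinylated with sulfo-NHS-LC-biotin (3 mg/mL, 60 min, 4 °C), then cells lysed in 1% NP-40 and pulled down overnight on streptavidin beads. Biotinylated and total AQP2 (30 μg/lane) were blotted with anti-AQP2 and quantified by densitometry as the biotinylated/total ratio. Three experiments, mean ± SD.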

[4] = molecular target: T1, Aquaporin-2; assay: Induction of membrane translocation of biotinylated human AQP2 expressed in rat IMCD cells at 100 uM after 30 mins by FITC-staining based confocal fluorescence microscopic analysis; format: cell-based; conditions: 0.5 h
Method in brief: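 Primary SD rat IMCD cells, day 5, were transfected with a human AQP2 plasmid (5 h, serum-free) and cultured 48 h. They were treated for 30 min, with 0.1% DMSO as vehicle and forskolin 100 μM as reference. Cells were fixed in paraformaldehyde, permeabilized with Triton X-100 and quenched with H2O2/methanol. They were stained with FITC-anti-AQP2 and imaged by confocal microscopy.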

Compound | Activity [1] | Activity [2] [%] | further results
COC(=O)/C=C/c1ccc(OC(=O)OCN2C(=O)SC(Cc3ccc(OCCN(C)c4ccccn4)cc3)C2=O)c(OC)c1 (centres undefined) | Active | – | –
COc1cc(/C=C/C(=O)OCCCCCO[N+](=O)[O-])ccc1OC(=O)OCN1C(=O)SC(Cc2ccc(OCCN(C)c3ccccn3)cc2)C1=O (centres undefined) | – | 7.1 | –
COC(=O)/C=C/c1ccc(O)c(OC)c1 | Active | – | –
COc1cc(/C=C/C(=O)OCCCCO[N+](=O)[O-])ccc1OC(=O)CCC(=O)OCN1C(=O)SC(Cc2ccc(OCCN(C)c3ccccn3)cc2)C1=O (centres undefined) | – | 7.8 | –
COc1cc(/C=C/C(=O)OCCCCO[N+](=O)[O-])ccc1OC(=O)OCN1C(=O)SC(Cc2ccc(OCCN(C)c3ccccn3)cc2)C1=O (centres undefined) | Active | 12.2 | –
COc1cc(/C=C/C(=O)OCN2C(=O)SC(Cc3ccc(OCCN(C)c4ccccn4)cc3)C2=O)ccc1OCCCCCO[N+](=O)[O-] (centres undefined) | – | 7.1 | –
COc1cc(/C=C/C(=O)OCN2C(=O)SC(Cc3ccc(OCCN(C)c4ccccn4)cc3)C2=O)ccc1OCCCCCCO[N+](=O)[O-] (centres undefined) | – | 8.5 | –
C=C[C@@]1(C)CC(=O)[C@]2(O)[C@@]3(C)[C@@H](O)CCC(C)(C)[C@@H]3[C@H](O)[C@H](OC(C)=O)[C@@]2(C)O1 [COLFORSIN] | – | – | Activity [3]: Active; Activity [4]: Active
COc1cc(/C=C/C(=O)OCCCCCO[N+](=O)[O-])ccc1OC(=O)CCC(=O)OCN1C(=O)SC(Cc2ccc(OCCN(C)c3ccccn3)cc2)C1=O (centres undefined) | – | 10.1 | –
COc1cc(/C=C/C(=O)OCCCCCCO[N+](=O)[O-])ccc1OC(=O)CCC(=O)OCN1C(=O)SC(Cc2ccc(OCCN(C)c3ccccn3)cc2)C1=O (centres undefined) | – | 6.8 | –
COc1cc(/C=C/C(=O)OCCCO[N+](=O)[O-])ccc1OC(=O)OCN1C(=O)SC(Cc2ccc(OCCN(C)c3ccccn3)cc2)C1=O (centres undefined) | – | 9.6 | –
COc1cc(/C=C/C(=O)OCCCCCCO[N+](=O)[O-])ccc1OC(=O)OCN1C(=O)SC(Cc2ccc(OCCN(C)c3ccccn3)cc2)C1=O (centres undefined) | – | 8 | –
COc1cc(/C=C/C(=O)OCN2C(=O)SC(Cc3ccc(OCCN(C)c4ccccn4)cc3)C2=O)ccc1OCCCCO[N+](=O)[O-] (centres undefined) | inactive | 11.1 | –
COc1cc(/C=C/C(=O)OCCCO[N+](=O)[O-])ccc1OC(=O)CCC(=O)OCN1C(=O)SC(Cc2ccc(OCCN(C)c3ccccn3)cc2)C1=O (centres undefined) | – | 10 | –
COc1cc(/C=C/C(=O)OCN2C(=O)SC(Cc3ccc(OCCN(C)c4ccccn4)cc3)C2=O)ccc1OCCCO[N+](=O)[O-] (centres undefined) | inactive | 11.5 | –
